The list is not random: actives were taken first. Their share in the collection is about 3.5%.
RGS4 pot – RGS4 potentiation or activation; HEK293 M3R/inducible RGS4, carbachol calcium flux Fluo4; stronger effect = lower value; B-score at 10 µM; 310,000 compounds, 0.92% hits; AID 463111;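 active = B-score of the integrated calcium signal more than 4 SD below the library mean, with starting fluorescence not abnormally high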;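 note: negative B-score means reduced calcium response which marks RGS4 activation or potentiation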
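System: HEK293 FlpIn-TREx cells, stable M3R, doxycycline-inducible RGS4. Timing: overnight RGS4 induction, 30 min dye load 37 °C, 20 min compound RT. Also added: carbachol, ECmax concentration. Measured by: Fluo4 fluorescence kinetic imaging of calcium. Evaluation: integrated calcium ratio converted to B score.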
RGS4 inh – human RGS4 inhibition; P49798; 310,000 compounds, 0.45% hits; AID 463165; B-score at 10 µM; HEK293 M3R/RGS4 inducible, Fluo-4 calcium flux; stronger effect = higher value; triggered by carbachol at its EC20;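 active = B-score, a plate-corrected calcium signal, over three deviations above library mean, with baseline fluorescence within five deviations of library mean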;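 note: RGS4 expression induced by doxycycline in cells with stable M3 receptor; B-score is computed from the integrated fluorescence ratio over baseline after carbachol; higher B-score means a larger calcium signal and so more RGS4 inhibition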
Target sequence (P49798 whole entry, looked up): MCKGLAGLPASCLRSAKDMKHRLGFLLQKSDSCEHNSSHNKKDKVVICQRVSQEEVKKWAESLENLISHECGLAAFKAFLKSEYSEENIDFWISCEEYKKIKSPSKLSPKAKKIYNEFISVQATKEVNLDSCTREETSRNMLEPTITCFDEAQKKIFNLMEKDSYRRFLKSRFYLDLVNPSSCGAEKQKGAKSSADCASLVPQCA
MrgX1 PAM – human MrgX1 positive allosteric modulation, primary screen; B-score at 10 µM; Q96LB2; MrgX1-HEK293, Fluo-4 calcium flux, FDSS; stronger effect = higher value; AID 588675; 310,000 compounds, 0.63% hits;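 active = plate-corrected calcium response at least 3 library SD above typical, normal starting fluorescence, not activating the receptor alone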;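 note: compound read alongside a low EC10 to EC30 dose of BAM8-22 agonist; peak minus trough fluorescence over baseline measured at the second addition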
Target sequence (Q96LB2 whole entry, looked up): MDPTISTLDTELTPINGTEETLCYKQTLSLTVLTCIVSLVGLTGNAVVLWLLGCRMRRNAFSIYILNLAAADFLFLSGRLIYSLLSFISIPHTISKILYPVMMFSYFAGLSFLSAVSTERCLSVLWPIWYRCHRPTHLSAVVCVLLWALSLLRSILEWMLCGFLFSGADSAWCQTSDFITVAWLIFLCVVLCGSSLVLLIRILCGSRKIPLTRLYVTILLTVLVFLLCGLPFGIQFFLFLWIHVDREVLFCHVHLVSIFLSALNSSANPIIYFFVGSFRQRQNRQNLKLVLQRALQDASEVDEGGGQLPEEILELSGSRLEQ
MrgX1 antag – antagonists of human MrgX1 receptor; 310,000 compounds, 1.3% hits; B-score at 10 µM; Q96LB2; MRGX1-HEK293 calcium flux, Fluo-4, BAM8-22 antagonism; stronger effect = lower value;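 active = calcium-response B-score plate-corrected more than 3 library SD below zero, starting fluorescence within 5 deviations, no agonist response on first addition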;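 note: peak minus trough fluorescence over baseline after final BAM8-22 challenge near maximal dose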
MrgX1 agonist – agonists of human MrgX1 receptor. MrgX1-HEK293 cells, Fluo-4 calcium fluorescence, agonist mode; stronger effect = higher value. 310,000 compounds, 0.44% hits. Q96LB2. B-score at 10 µM;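 active = calcium response B-score plate-corrected fluorescence ratio at least 3 library SD, with starting fluorescence B-score inside 5 SD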
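Material – MrgX1-expressing HEK293 cells · Input – 15,000 cells seeded per well · Dosing – compound as first of three additions · Times – overnight seeding, then 1 h dark dye loading · Measured by – kinetic Fluo-4 NW fluorescence of intracellular calcium · Read-out – B-scored fluorescence response ratio · Benchmarks – positive and negative control wells on each plate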
An asterisk follows results filed as active; i = inactive; . = no result shown.

SMILES | RGS4 pot | RGS4 inh | MrgX1 PAM | MrgX1 antag | MrgX1 agonist
C=CCn1c(C)c(C=C2C(=O)NC(=O)NC2=O)c2ccccc21 | i | i | i | i | 39.2*
C/C=C(\C)C(=O)OC1C(C)=C2C(C1OC(=O)CCCCC)C(C)(OC(C)=O)CC(OC(=O)CCC)C1(O)C2OC(=O)C1(C)O (stereo unspecified) | -8.9* | i | i | i | 49.3*
Cc1cc(C(=O)CS(=O)(=O)c2ccccc2)cc(C)c1OC(=O)N(C)C | i | i | i | i | i
COc1ccc2c(c1)/C(=C/c1cnc[nH]1)C(=O)N2 | i | i | i | i | i
O=C(O)Cn1cc(/C=C2\C(=O)NC(=O)N(Cc3ccco3)C2=O)c2ccccc21 | i | i | i | i | i
O=c1[nH]c2ccccc2o1 | . | . | i | i | i
c1cc(C2N3CCCN2CC3)ccn1 (stereo unspecified) | i | i | i | i | i
C[N+]1(CCC(C(N)=O)(c2ccccc2)c2ccccc2)CCCCC1 | -7* | i | i | i | i
CCN1C(=O)NC(=O)/C(=C\c2cn(CC(=O)N3CCCC3)c3ccccc23)C1=O | i | i | i | i | i
Cc1ccc(Cn2cc(C=O)c(-c3ccc(F)cc3)n2)cc1 | i | i | 7.57* | i | i
O=C(c1ccc(Cl)cc1)C1CCCN(Cc2cccc3cnccc23)C1 (stereo unspecified) | -7.28* | i | i | i | i
Cc1ccc(NP(=O)(Oc2ccccc2F)Oc2ccccc2F)cc1 | i | i | i | -6.72* | i
O=C1NC(=O)N(c2ccccc2F)C(=O)/C1=C/c1cn(CC(=O)N2CCOCC2)c2ccccc12 | i | 9.92* | i | i | i
COC(=O)C1=CCCN(C)C1 | i | i | i | i | 56.7*
Cc1cc(/C=C2/C(=O)NC(=O)N(Cc3ccco3)C2=O)c(C)n1-c1ccccc1O | i | i | 9.65* | i | i
CCOP(=O)(OCC)C(NC(=O)CN1C(=O)c2ccccc2S1(=O)=O)C(Cl)(Cl)Cl (stereo unspecified) | i | i | i | i | i
C=CCN1CCC2(C)c3cc(O)ccc3CC1C2C (stereo unspecified) | i | i | i | i | i
O=C(c1ccc(Cl)cc1)C1CCCN(Cc2ccc3ncccc3c2)C1 (stereo unspecified) | -7.35* | i | i | i | i
CCN(CC)c1ccc(/C=C2/C(=O)NC(=O)N(CC3CCCO3)C2=O)cc1 (stereo unspecified) | i | i | i | -4.55* | i
CCC(C)n1c(O)c(/C=N/N2CCOCC2)c(=O)[nH]c1=S (stereo unspecified) | i | i | i | i | i
CCOCCCNC(=O)C1c2cc(OC)c(OC)cc2C(=O)N2CCCCC12 (stereo unspecified) | i | i | i | i | i
c1ccc(CC(NCc2ccco2)c2ccccc2)cc1 (stereo unspecified) | i | i | i | i | i
Cc1cccc(N2C(=O)NC(=O)/C(=C\c3ccc4c(c3)CCCN4Cc3ccccc3)C2=O)c1 | i | i | 11.9* | i | i
CN[C@H]1C[C@H]2O[C@@](C)([C@H]1OC)n1c3ccccc3c3c4c(c5c6ccccc6n2c5c31)C(=O)NC4 | i | 4.93* | 10.2* | i | i
CCN(CC)C(=O)c1ccc2c(c1)C1C(Cl)C(Sc3ccccc3[N+](=O)[O-])CC1C(C(=O)O)N2 (stereo unspecified) | i | i | i | -6.66* | i
SMILES | RGS4 pot | RGS4 inh | MrgX1 PAM | MrgX1 antag | MrgX1 agonist
Cn1c(O)c(/C=C/C=Nc2ccccc2)c(=O)n(C)c1=S | i | i | i | -8.54* | i
COC(=O)C1=C(c2ccccc2)C[C@@H]2CC[C@H]1N2C(=O)NC1CCCCC1 | i | i | i | i | i
CCC(C)n1c(O)c(C=NCC2CCCO2)c(=O)[nH]c1=S (stereo unspecified) | -10.2* | i | i | i | i
O=[N+]([O-])c1ccc(N2CCCNCC2)c2ncccc12 | -8.07* | i | i | i | i
Cn1nccc1C(=O)N1CCC2(CC1)OCCO2 | i | i | i | i | i
O=C1NC(=O)N(CC2CCCO2)C(=O)/C1=C/c1cccs1 (stereo unspecified) | i | i | i | i | i
C=C(C)CSc1nnc([C@@H](N)Cc2ccccc2)o1 | i | i | i | i | i
COc1ccc(CNCCc2c(C)[nH]c3ccc(OC(F)(F)F)cc23)c(OC)c1 | i | i | i | -4.7* | i
CCc1ccc(NP(=O)(Oc2ccccc2F)Oc2ccccc2F)cc1 | i | i | i | i | i
O=C1Nc2ccccc2/C1=C/c1cnc[nH]1 | i | i | i | -6.74* | i
CCn1c(O)c(/C=N/NC(=O)c2ccccc2)c(=O)n(CC)c1=S | i | i | i | i | 48.6*
Cc1cccc(-n2c(O)c(/C=C/C=Nc3ccccc3)c(=O)[nH]c2=O)c1 | i | i | i | i | i
COc1ccc(CN2CCCC(C(=O)c3ccc(Cl)cc3)C2)c(OC)c1 (stereo unspecified) | i | i | i | i | i
Cc1ccc2c(c1Cl)NC(C(=O)O)C1CC(Sc3ccccc3[N+](=O)[O-])C(Cl)C21 (stereo unspecified) | i | i | i | i | i
CC(C)(O)[C@H]1O[C@H]2CC[C@@]3(C)[C@@](O)(CC[C@H]4Cc5c([nH]c6ccccc56)[C@@]43C)C2=CC1=O | i | i | i | -4.6* | i
C#CC1(OC(=O)c2ccccc2)CC(C)N(C)CC1C (stereo unspecified) | -7.03* | i | i | i | i
CC/C(=C\C=C\[C@@H]1C=C[C@@H]2CCC[C@H]2[C@@H]1C(=O)c1ccc[nH]1)[C@@H]1O[C@@H]([C@@H](C)C(=O)O)CC[C@@H]1C | -8.25* | i | i | i | 35.2*
CCN(CC)CCCOC(=O)C(OC(C)C)(c1ccccc1)c1ccccc1 | -10.6* | i | i | i | i
CCOC(C(=O)OCCCN(CC)CC)(c1ccccc1)c1ccccc1 | i | i | i | i | i
CCc1ccccc1NC(=O)N1C[C@H]2C[C@@H](C1)c1cccc(=O)n1C2 | i | i | i | i | i
O=[N+]([O-])c1ccc(N2CCNCC2)cc1NCC1CCCO1 (stereo unspecified) | i | i | i | i | i
